# Most compounds without a hit are left out; they make up all but 2.3% or so of the library.
# SR-BI DiI inh = mouse SR-BI HDL lipid transfer inhibition | Q61009 | ldlA[mSR-BI] CHO cells, DiI-HDL uptake fluorescence, 3 h | inhibition, % at 12.5 µM | hit rate 0.96% among 320,000;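 active = mean replicate inhibition of at least 70% and a set share of replicates each scoring 70 or more; inconclusive = meets just one of the two criteria; inactive = fails both criteria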;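 note: 0% = median of neutral control wells and 100% = median of positive control wells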
# CAL PDZ FP-1 = inhibitors of human CAL PDZ peptide binding. Q9HD26. purified CAL PDZ, TMR-peptide fluorescence polarization, 1 h. inhibition, % at 20 µM. hit rate 0.02% among 330,000. AID 504414;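 active = highest replicate inhibition of at least 40%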;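 note: plate controls were DMSO neutral control wells for no effect and unlabeled competitor peptide control wells for full effect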
#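 material = purified tagged CAL PDZ domain construct (CerCALP) | compound dosing = 20 µM, one dose | times = 1 h at RT | measured by = fluorescence polarization from S- and P-plane intensities, G-factor corrected | read-out = inhibition from polarization loss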
# CAL PDZ FP-2 = CAL PDZ (human) peptide binding inhibition | hit rate 0.92% among 300,000 | Q9HD26 | inhibition, % at 24.9 µM | purified CAL PDZ, TMR-peptide fluorescence polarization, 1 h | AID 602252;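 active = mean inhibition of at least 30% with at least half of replicates also reaching 30%; inconclusive = no clear call, values can overlap the other calls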;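 note: 0% = DMSO neutral control and 100% = excess unlabeled competitor peptide PRC23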
# SR-BI DiI-HDL act = activators of SR-BI mediated HDL lipid uptake | hit rate 0.096% among 320,000 | AID 504775 | activation, % at 12.5 µM | CHO ldlA[mSR-BI] cells, DiI-HDL uptake fluorescence, 3 h; 100 = double the neutral-control signal;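 active = mean replicate activation of at least 60% and every replicate at or above 60%; inconclusive = mean or all-replicate condition met, but not both; inactive = mean below 60% and not all replicates reaching 60%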;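 note: 0% = median plate neutral-control signal and 100% = twice that signal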
#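 material = CHO ldlA[mSR-BI] cells | medium = Ham's F12 with 0.5% BSA, HEPES 25 mM, pH 7.4 | reagent = fluorescent DiI-HDL, 10 µg/mL final | compound dosing = single-point compound dose | incubation = 3 h, 37 °C | measured by = bottom-read fluorescence, 550/595 nm | measure = HDL uptake via cellular fluorescence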
# ATG4B inh = inhibitors of human ATG4B cysteine protease. ATG4B cleavage of LC3-PLA2, NBD-HPC fluorescence, 1 h. inhibition, % at 8.33 µM. hit rate 0.51% among 340,000. Q9Y4P1; in the data active = inhibition above about 40%
# Target sequence (Q9Y4P1 whole entry, looked up): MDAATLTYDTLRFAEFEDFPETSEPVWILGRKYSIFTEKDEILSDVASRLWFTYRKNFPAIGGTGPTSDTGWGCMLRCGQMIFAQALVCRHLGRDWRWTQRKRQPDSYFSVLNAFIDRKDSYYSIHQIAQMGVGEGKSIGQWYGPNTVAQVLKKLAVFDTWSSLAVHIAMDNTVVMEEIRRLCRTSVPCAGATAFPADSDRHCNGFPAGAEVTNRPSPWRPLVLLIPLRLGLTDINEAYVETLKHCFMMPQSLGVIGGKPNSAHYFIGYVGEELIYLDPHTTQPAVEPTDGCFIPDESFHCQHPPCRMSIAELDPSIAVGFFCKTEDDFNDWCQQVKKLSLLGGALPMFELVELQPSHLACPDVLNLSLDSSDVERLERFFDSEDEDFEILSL
# An asterisk follows results filed as active; i = inactive; u = inconclusive; x = not tested or not shown.
SMILES,SR-BI DiI inh,CAL PDZ FP-1,CAL PDZ FP-2,SR-BI DiI-HDL act,ATG4B inh
N#CC1C=Cc2c(ccc3ccccc23)N1C(=O)c1ccccc1 (configuration not stated),34,-1,0,-34,3
CCN(CCN(C)C)C(=O)C1CCN(S(=O)(=O)c2c(C)noc2/C=C/c2ccccc2F)CC1,25,-2,-2,-25,-8
COc1ccc(Cn2c(C)nc3ccc([N+](=O)[O-])cc3c2=O)cc1,15,0,-2,-15,2
COc1c(S(=O)(=O)NCCCn2ccnc2)ccc(Cl)c1Cl,-10,-4,-7,10,-6
O=C(NC1CCCCC1)c1ccc([N+](=O)[O-])cc1,23,0,92*,-23,-4
Cc1ccccc1-c1cccc([C@@H]2C[C@H]3[C@H](CON3C)CN2S(=O)(=O)c2ccccc2C)c1,-1,-3,-7,1,1
Cc1cccc(N(Cc2cc(=O)[nH]c3ccccc23)C(=O)C(C)C)c1,x,x,35*,x,-6
CCc1ccc(OCc2ccc(C(=O)OC)o2)cc1,-6,-1,-3,6,4
O=C1/C(=C/c2cccs2)CCC/C1=C\c1cccs1,12,-2,-1,-12,6
O=C(N/N=C/c1cc([N+](=O)[O-])ccc1O)c1cccc2ccccc12,129*,-3,23,-129,x
COc1ccc(/C=N/Nc2nncc3ccccc23)c(OC)c1,76*,-2,-2,-76,-9
Cc1ccc(Nc2nc(N/N=C\c3ccc4c(c3)OCO4)nc(N3CCOCC3)n2)cc1,86*,0,x,-86,-11
Cc1ccc(NC(=O)C(C)SCC(=O)Nc2ccc(F)cc2)cc1S(=O)(=O)N1CCOCC1 (configuration not stated),23,-2,-2,-23,-3
CC(C)CC(=O)Nc1nnc(SCC(=O)NCC2CCCO2)s1 (configuration not stated),-28,-1,x,28,1
COc1cc(C(=O)NCc2nnc(SCC(=O)Nc3c(C)cc(C)cc3C)o2)cc(OC)c1OC,13,-1,60*,-13,-7
Cc1ccc([N+](=O)[O-])c(OCCN2CCc3ccccc3C2)c1,-1,-1,-1,1,4
COCCn1c(C)cc(/C=N/NC(=O)c2cc3ccccc3cc2O)c1C,95*,-1,-3,-95,-14
CSCCC(NC(=O)c1ccccc1)C(=O)NCCc1ccc2c(c1)OCCO2 (configuration not stated),-21,-2,-2,21,6
O=[N+]([O-])c1cccc(-c2csc(Nc3ccccc3)n2)c1,87*,0,x,-87,6
COc1ccc(/C=C/C(=O)Nc2cccc(S(=O)(=O)N3CCCC3)c2)cc1OC,80*,-6,x,-80,-10
COc1ccc2nc(NC(=O)c3cc(C)oc3C)sc2c1,83*,-4,-1,-83,-8
CCOC(=O)N1CCN(CCC(=O)Nc2cccc(Cl)c2C)CC1,-21,-1,1,21,2
COc1cc2c(cc1NC(=O)Cc1ccc(C)cc1)oc1ccccc12,72*,-2,3,-72,8
CCCOc1ccc(-c2c(C(=O)N/N=C/c3cccs3)nnn2-c2nonc2N)cc1,73*,-2,-4,-73,17
Cn1c(=O)n(CCc2ccccc2)c(=O)c2c1nc1n2CCCN1CCc1ccccc1,i,x,-3,506*,12
SMILES,SR-BI DiI inh,CAL PDZ FP-1,CAL PDZ FP-2,SR-BI DiI-HDL act,ATG4B inh
COc1ccc(-c2cc(C(=O)NCC3CCCO3)c3cc(C)ccc3n2)cc1 (configuration not stated),72*,0,1,-72,-10
Cc1cc(C)cc(N=c2c([N+](=O)[O-])nn(-c3ccc(Cl)cc3)n2O)c1,80*,0,-1,-80,0
O=C(CCc1c[nH]c2ccccc12)NCCc1ccc(O)cc1,4,2,-4,-4,-8
Cc1cc(C)c(S(=O)(=O)c2ccccc2)c(N2CCOCC2)n1,-10,0,11,10,7
Cc1cccc(NC(=O)Cn2cnc3c(oc4ccccc43)c2=O)c1C,-20,62*,-6,20,-1
CC1CC(C)CN(C(=O)CN2C(=O)NC(c3ccccc3)(c3ccccc3)C2=O)C1 (configuration not stated),-16,0,-5,16,-12
CN1C(=S)SC(/[N+]([O-])=C/c2cccnc2)C1(C)C (configuration not stated),7,x,31*,-7,-8
COc1ccc(C(=O)NC2CCN(CC(=O)Nc3cccc(C)c3)CC2)cc1OC,80*,0,0,-80,-6
Cc1cc(NC(=O)C2CCCCC2)n(-c2nc3ccccc3[nH]2)n1,58,-4,-1,-58,-6
O=C(C(=O)N(Cc1ccccc1)Cc1ccccc1)c1c(-c2ccccc2)[nH]c2ccccc12,-6,0,-1,6,-12
Fc1ccc(CNC(=S)NC2CCCCCC2)cc1,-4,-1,x,4,44*
O=C(NCc1ccncc1)C(=O)N/N=C/c1ccccn1,0,-2,56*,0,-5
CCOC(=O)C1=C(C)NC(=S)NC1C (configuration not stated),-7,-3,2,7,1
C/C(CC(=O)Nc1ccc(Cl)c(C(F)(F)F)c1)=N\NC(N)=S,80*,-1,x,-80,-8
O=C(Nc1nc(-c2ccco2)c(-c2ccco2)s1)c1ccc(F)cc1F,41,-3,-1,-41,26
CCOC(=O)Nc1cc(NC(=O)OCC)c(C)nc1C,1,0,10,-1,-1
O=C(NNC(=O)c1ccc2ccccc2c1O)Nc1ccc(F)cc1,-4,-1,-4,x,-3
CCOc1ccc(NC(=O)COn2nnc3ccc(S(=O)(=O)N4CCOCC4)cc32)cc1,13,x,-7,-13,5
CCCC1CCC(c2ccc(C(=O)NN)cc2)CC1 (configuration not stated),-161,-2,1,161*,-7
COc1ccc(N2C(=O)CCC(C(=O)N3CCCCC3)C2c2ccc(F)cc2)cc1 (configuration not stated),-18,-1,59*,18,-1
Cc1ccc(S(=O)(=O)c2nc(-c3ccccc3F)oc2N2CC(C)OC(C)C2)cc1 (configuration not stated),-8,-2,1,8,8
Cn1c(SCC(=O)NC(=O)Nc2ccccc2)nnc1-c1ccncc1,x,x,x,x,-1
C/C(=C/C(=O)O)C(=O)Nc1cccc(C(F)(F)F)c1,-13,1,0,13,-8
CCOC(=O)C(=N/O)/C(C)=N/NC(=O)C(=O)Nc1cc(Cl)ccc1Cl,81*,-2,-2,-81,1
Cc1ccccc1NC(=O)COC(=O)CNC(=O)c1sc2ccccc2c1Cl,-11,-1,2,11,-10
Cc1cc(/C=N\NC(=O)c2cccs2)c(C)n1-c1ccc2ncccc2c1,73*,x,-3,-73,-2
O=C1CN(C(=O)COc2ccc(F)cc2Br)c2ccccc2N1,13,-5,67*,-13,-8
